According to ChEMBL document CHEMBL1156269, “Biological and biophysical properties of the histone deacetylase inhibitor suberoylanilide hydroxamic acid are affected by the presence of short alkyl groups on the phenyl ring” (J Med Chem, 2010):
Activity calls are given as the source filed them. No cut-off for these calls is given here.

System: Caco-2
Test: Induction of P21WAF1 gene expression in human Caco-2 cells at 5 uM after 24 hrs by Western blotting
Format: functional, cell-based
Procedure, shortened: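 Caco-2 cells were plated at 3×10⁵/well one day before treatment, then exposed for 24 h at 1 or 5 μM. Cells were scraped into PBS and protein was quantified. Equal protein was run on 12% SDS-PAGE and transferred to nitrocellulose. Blots were probed with mouse anti-p21 (1/1000, milk buffer) and an HRP secondary, with chemiluminescent detection; actin served as loading check.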

With `O=C(CCCCCCC(=O)Nc1ccccc1)NO` the Activity was “inactive”.
